ChEMBL document CHEMBL1122126, “Pyrazolo[3,4-d]pyrimidine ribonucleosides as anticoccidials. 2. Synthesis and activity of some nucleosides of 4-(alkylamino)-1H-pyrazolo[3, 4-d]pyrimidines” (1982)
Converted amounts (≈) assume the structure as drawn.

What was measured:
Gallus gallus [1] = test: Compound tested in vivo for anti-coccidial activity which cleared number of chicks from parasite at 400 ppm in the diet; format: functional
In short: (§1)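 Week-old chicks were given a simultaneous infection of Eimeria tenella (Weybridge strain) and E. acervulina (Ongar strain). Compound was mixed into the diet at the stated ppm level. Activity against E. acervulina was judged from oocyst production at day 5. Treated-group weight gain was compared with controls.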

Eimeria tenella [2] = test: In vitro minimum inhibitory concentration for Eimeria tenella in embryonic chick liver cells; format: functional
In short: (§2)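 E. tenella (Weybridge strain) was grown in cultured embryonic chick liver cells. The minimum inhibitory concentration against parasite growth was determined, and toxicity to the host cells was recorded alongside it.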

L cells [3] = test: Concentration that inhibited the growth of Mouse L cells.; format: functional; settings: L929, read-out: ED50 (the source's name)
In short: (§3)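 Cloned Detroit 98 cells (human sternal marrow, ATCC CCL 18.1 derivative) or cloned mouse L cells (C3H/AN connective tissue) were grown as monolayers in modified Eagle's medium at 36 °C in a humidified CO2 incubator. Cells were exposed for 70-76 h, and control cultures reached at least two doublings. Total counts were made by electronic counter on replicate cultures. ED50 is the molar concentration giving 50% of control growth, read from a plot.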

Detroit 98 [4] = test: Concentration that inhibited the growth of cultured human detroit 98 cells.; format: functional; settings: read-out: ED50 (the source's name); in short: as §3
Eimeria tenella [5] = test: Anti-coccidial activity which cleared number of chicks from parasite; format: functional; in short: as §1
Gallus gallus [6] = test: Compound tested in vivo for anti-coccidial activity which cleared number of chicks from parasite at 400 ppm in the diet; One chick out of five died and contained lesions due to parasite; format: functional
Gallus gallus [7] = test: Compound tested in vivo for anti-coccidial activity which cleared number of chicks from parasite at 100 ppm in the diet; One chick out of five died and contained lesions due to parasite
Detroit 98 [8] = test: Concentration that inhibited the growth of cultured human detroit 98 cells; format: functional; settings: read-out: ED50 (the source's name); in short: as §3
L cells [9] = test: Concentration that inhibited the growth of Mouse L cells; format: functional; settings: L929, read-out: ED50 (the source's name); in short: as §3
Gallus gallus [10] = organism: Gallus gallus; test: In vitro minimum inhibitory concentration for Eimeria tenella in embryonic chick liver cells; Toxic; format: functional; in short: as §2
Gallus gallus [11] = test: Compound tested in vivo for anti-coccidial activity which cleared number of chicks from parasite at 200 p.p.m. in the diet
Gallus gallus [12] = test: Compound tested in vivo for anti-coccidial activity which cleared number of chicks from parasite at 400 ppm in the diet; Chicks showed decreased weight gain; format: functional; in short: as §1
Gallus gallus [13] = organism: Gallus gallus; test: In vitro minimum inhibitory concentration for Eimeria tenella in embryonic chick liver cells; Slightly toxic; format: functional; in short: as §2
Gallus gallus [14] = test: Compound tested in vivo for anti-coccidial activity which cleared number of chicks from parasite at 25 p.p.m. in the diet; format: functional; in short: as §1

Compound | MIC (Eimeria tenella [2]) | No. of chicks (Eimeria tenella [5]) | other results
O=c1[nH]cnc2c1cnn2[C@@H]1O[C@H](CO)[C@@H](O)[C@H]1O | 20 µg/mL (≈ 74.6 µM) |  | No. of chicks (Gallus gallus [1]): 0
OC[C@H]1OC(n2ncc3c(NCc4ccco4)ncnc32)[C@H](O)[C@@H]1O (stereo not given in full) | 0.31 µg/mL (≈ 0.893 µM) |  | EC50 (L cells [3]): 3 µM; EC50 (Detroit 98 [4]): 0.3 µM
CNc1ncnc2c1cnn2C1O[C@H](CO)[C@@H](O)[C@H]1O (stereo not given in full) | 0.31 µg/mL (≈ 1.1 µM) | 0 | 
NNc1ncnc2c1cnn2C1O[C@H](CO)[C@@H](O)[C@H]1O (stereo not given in full) | 5 µg/mL (≈ 17.7 µM) |  | EC50 (L cells [3]): 100 µM; No. of chicks (Gallus gallus [6]): 0; EC50 (Detroit 98 [4]): 20 µM
CCCCCCCCNc1ncnc2c1cnn2C1O[C@H](CO)[C@@H](O)[C@H]1O (stereo not given in full) | 5 µg/mL (≈ 13.2 µM) |  | No. of chicks (Gallus gallus [7]): 0
O=C(Nc1ncnc2c1cnn2C1O[C@H](CO)[C@@H](O)[C@H]1O)c1ccccc1 (stereo not given in full) |  | 0 | EC50 (Detroit 98 [8]): > 100 µM; EC50 (L cells [9]): > 100 µM; MIC (Gallus gallus [10]): 5 µg/mL (≈ 13.5 µM)
OC[C@H]1OC(n2ncc3c(NCc4ccccc4)ncnc32)[C@H](O)[C@@H]1O (stereo not given in full) | 0.31 µg/mL (≈ 0.867 µM) | 0 | 
CCCCCCN(CCCCCC)c1ncnc2c1cnn2C1O[C@H](CO)[C@@H](O)[C@H]1O (stereo not given in full) | > 20 µg/mL | 1 | EC50 (L cells [3]): 50 µM; EC50 (Detroit 98 [4]): 50 µM
CCCCN(CC)c1ncnc2c1cnn2C1O[C@H](CO)[C@@H](O)[C@H]1O (stereo not given in full) | 5 µg/mL (≈ 14.2 µM) | 0 | 
CN(C)c1ncnc2c1cnn2C1O[C@H](CO)[C@@H](O)[C@H]1O (stereo not given in full) | 5 µg/mL (≈ 16.9 µM) |  | No. of chicks (Gallus gallus [11]): 2
CCN(CC)c1ncnc2c1cnn2C1O[C@H](CO)[C@@H](O)[C@H]1O (stereo not given in full) | 5 µg/mL (≈ 15.5 µM) |  | No. of chicks (Gallus gallus [12]): 1
CCCCCCNc1ncnc2c1cnn2C1O[C@H](CO)[C@@H](O)[C@H]1O (stereo not given in full) | 1.25 µg/mL (≈ 3.56 µM) | 0 | 
OC[C@H]1OC(n2ncc3c(N4CCOCC4)ncnc32)[C@H](O)[C@@H]1O (stereo not given in full) |  |  | No. of chicks (Gallus gallus [1]): 0; MIC (Gallus gallus [13]): 20 µg/mL (≈ 59.3 µM)
CC(C)=CCNc1ncnc2c1cnn2C1O[C@H](CO)[C@@H](O)[C@H]1O (stereo not given in full) | 5 µg/mL (≈ 14.9 µM) | 0 | EC50 (L cells [3]): > 100 µM; EC50 (Detroit 98 [4]): 1.5 µM; No. of chicks (Gallus gallus [14]): 0
CCNc1ncnc2c1cnn2C1O[C@H](CO)[C@@H](O)[C@H]1O (stereo not given in full) | 5 µg/mL (≈ 16.9 µM) |  | No. of chicks (Gallus gallus [1]): 1
OC[C@H]1OC(n2ncc3c(NC4CCCC4)ncnc32)[C@H](O)[C@@H]1O (stereo not given in full) | 0.31 µg/mL (≈ 0.924 µM) | 5 | 
CCCCNc1ncnc2c1cnn2C1O[C@H](CO)[C@@H](O)[C@H]1O (stereo not given in full) | 1.25 µg/mL (≈ 3.87 µM) | 0 | 
OC[C@H]1OC(n2ncc3c(NCCc4ccccc4)ncnc32)[C@H](O)[C@@H]1O (stereo not given in full) | 5 µg/mL (≈ 13.5 µM) |  | No. of chicks (Gallus gallus [7]): 0
Nc1ncnc2c1ncn2[C@@H]1O[C@H](CO)[C@@H](O)[C@H]1O [ADENOSINE] |  | 0 | EC50 (L cells [3]): 0.3 µM; EC50 (Detroit 98 [4]): 0.08 µM; MIC (Gallus gallus [10]): 20 µg/mL (≈ 74.8 µM)
